In ChEMBL document CHEMBL1811883, “The combination of 4-anilinoquinazoline and cinnamic acid: a novel mode of binding to the epidermal growth factor receptor tyrosine kinase” (Bioorg Med Chem, 2011):
Converted amounts (≈) assume the structure as drawn.

Legend:
A549 = assay: Antiproliferative activity against human A549 cells after 48 hrs by MTT assay; type: functional, cell-based; conditions: A549, 48 h
How it was run: (§1)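 Cells exposed to compound at final concentrations from 0.01 to 100 (µg/mL per text) for 48 h. MTT (5 mg/mL in PBS) added for 6 h, then 10% SDS in 0.01 N HCl for a further 4 h at 37 °C. Absorbance read at 570 nm; survival expressed relative to untreated cells.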

B16-F10 = assay: Antiproliferative activity against mouse B16F10 cells assessed as inhibition of serum-stimulated cell growth after 48 hrs by MTT assay; type: functional, cell-based; conditions: B16-F10, 48 h; how it was run: as §1
[1] = molecular target: Epidermal growth factor receptor (Homo sapiens, UniProt P00533); assay: Inhibition of recombinant EGFR expressed in baculovirus infected Sf9 cells after 1 hr by DELFIA/time-resolved fluorimetry assay
A431 (Homo sapiens) = assay: Antiproliferative activity against human A431 cells expressing EGFR assessed as inhibition of basal cell growth after 48 hrs by MTT assay; conditions: A431, 48 h

Epidermal growth factor receptor, sequence (P00533 whole entry): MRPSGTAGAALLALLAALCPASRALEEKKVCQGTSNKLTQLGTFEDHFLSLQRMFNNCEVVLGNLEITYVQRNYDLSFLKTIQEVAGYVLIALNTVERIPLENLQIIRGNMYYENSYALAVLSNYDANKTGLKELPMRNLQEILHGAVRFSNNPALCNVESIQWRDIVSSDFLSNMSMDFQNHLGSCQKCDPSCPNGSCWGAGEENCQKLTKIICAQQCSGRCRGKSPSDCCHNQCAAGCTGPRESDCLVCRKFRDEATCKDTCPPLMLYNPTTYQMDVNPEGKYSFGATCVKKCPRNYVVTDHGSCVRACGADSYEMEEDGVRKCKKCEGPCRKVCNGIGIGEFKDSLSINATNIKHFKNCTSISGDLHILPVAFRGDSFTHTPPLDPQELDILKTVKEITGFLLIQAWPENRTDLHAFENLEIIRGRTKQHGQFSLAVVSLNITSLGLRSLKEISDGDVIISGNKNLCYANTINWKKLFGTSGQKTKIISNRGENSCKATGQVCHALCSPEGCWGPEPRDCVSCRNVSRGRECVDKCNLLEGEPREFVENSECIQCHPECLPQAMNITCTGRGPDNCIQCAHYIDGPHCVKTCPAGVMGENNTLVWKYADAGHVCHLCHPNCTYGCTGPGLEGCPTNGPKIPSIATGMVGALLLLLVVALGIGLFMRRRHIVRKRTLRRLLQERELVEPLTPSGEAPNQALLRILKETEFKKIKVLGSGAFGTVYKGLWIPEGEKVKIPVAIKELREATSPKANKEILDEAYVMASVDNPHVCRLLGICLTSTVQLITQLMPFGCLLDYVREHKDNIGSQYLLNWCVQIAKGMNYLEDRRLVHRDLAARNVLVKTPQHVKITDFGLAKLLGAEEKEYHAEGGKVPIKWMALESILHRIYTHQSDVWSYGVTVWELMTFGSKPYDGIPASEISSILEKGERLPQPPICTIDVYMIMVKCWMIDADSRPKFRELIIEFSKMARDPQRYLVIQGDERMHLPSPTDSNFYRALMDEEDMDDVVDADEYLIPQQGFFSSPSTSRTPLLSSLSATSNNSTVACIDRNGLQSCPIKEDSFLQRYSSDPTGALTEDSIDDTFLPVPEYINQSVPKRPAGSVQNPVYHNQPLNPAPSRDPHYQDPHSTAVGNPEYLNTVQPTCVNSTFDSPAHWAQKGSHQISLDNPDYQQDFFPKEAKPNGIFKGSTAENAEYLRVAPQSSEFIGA

IC50 (A549)	IC50 (B16-F10)	IC50 [1]	IC50 (A431 (Homo sapiens))	Structure (SMILES)
3.96 µg/mL (≈ 8.89 µM)	1.45 µg/mL (≈ 3.26 µM)			O=C(/C=C/c1ccccc1)Nc1ccc2ncnc(Nc3cccc(Br)c3)c2c1
1.06 µg/mL (≈ 2.21 µM)	0.38 µg/mL (≈ 0.792 µM)	1.21 µM		O=C(/C=C/c1ccc(Cl)cc1)Nc1ccc2ncnc(Nc3cccc(Br)c3)c2c1
6.63 µg/mL (≈ 13.8 µM)	2 µg/mL (≈ 4.17 µM)			O=C(/C=C/c1ccccc1Cl)Nc1ccc2ncnc(Nc3cccc(Br)c3)c2c1
15.3 µg/mL (≈ 29.2 µM)	10.7 µg/mL (≈ 20.3 µM)			O=C(/C=C/c1ccc(Br)cc1)Nc1ccc2ncnc(Nc3cccc(Br)c3)c2c1
2.38 µg/mL (≈ 4.54 µM)	0.92 µg/mL (≈ 1.76 µM)	4.28 µM		O=C(/C=C/c1ccccc1Br)Nc1ccc2ncnc(Nc3cccc(Br)c3)c2c1
3.36 µg/mL (≈ 7.07 µM)	1.24 µg/mL (≈ 2.61 µM)	7.22 µM		COc1ccc(/C=C/C(=O)Nc2ccc3ncnc(Nc4cccc(Br)c4)c3c2)cc1
3.55 µg/mL (≈ 7.47 µM)	1.28 µg/mL (≈ 2.69 µM)	7.71 µM		COc1ccccc1/C=C/C(=O)Nc1ccc2ncnc(Nc3cccc(Br)c3)c2c1
2.05 µg/mL (≈ 4.31 µM)	0.87 µg/mL (≈ 1.83 µM)	6.02 µM		COc1cccc(/C=C/C(=O)Nc2ccc3ncnc(Nc4cccc(Br)c4)c3c2)c1
4.66 µg/mL (≈ 10.3 µM)	2.51 µg/mL (≈ 5.56 µM)			O=C(/C=C/c1cccs1)Nc1ccc2ncnc(Nc3cccc(Br)c3)c2c1
3.01 µg/mL (≈ 6.55 µM)	1.39 µg/mL (≈ 3.03 µM)			Cc1ccc(/C=C/C(=O)Nc2ccc3ncnc(Nc4cccc(Br)c4)c3c2)cc1
1.85 µg/mL (≈ 3.77 µM)	0.981 µg/mL (≈ 2 µM)	5.16 µM	1.34 µM	O=C(/C=C/c1ccc([N+](=O)[O-])cc1)Nc1ccc2ncnc(Nc3cccc(Br)c3)c2c1
0.92 µg/mL (≈ 1.88 µM)	0.338 µg/mL (≈ 0.689 µM)	1.02 µM	0.98 µM	O=C(/C=C/c1ccccc1[N+](=O)[O-])Nc1ccc2ncnc(Nc3cccc(Br)c3)c2c1
1.58 µg/mL (≈ 3.94 µM)	0.68 µg/mL (≈ 1.7 µM)	3.61 µM		O=C(/C=C/c1ccccc1)Nc1ccc2ncnc(Nc3cccc(Cl)c3)c2c1
12.4 µg/mL (≈ 28.6 µM)	9.97 µg/mL (≈ 22.9 µM)			O=C(/C=C/c1ccc(Cl)cc1)Nc1ccc2ncnc(Nc3cccc(Cl)c3)c2c1
4.58 µg/mL (≈ 10.5 µM)	1.74 µg/mL (≈ 4 µM)			O=C(/C=C/c1ccccc1Cl)Nc1ccc2ncnc(Nc3cccc(Cl)c3)c2c1
1.86 µg/mL (≈ 3.88 µM)	0.75 µg/mL (≈ 1.56 µM)	3.49 µM		O=C(/C=C/c1ccc(Br)cc1)Nc1ccc2ncnc(Nc3cccc(Cl)c3)c2c1
5.63 µg/mL (≈ 11.7 µM)	1.65 µg/mL (≈ 3.44 µM)			O=C(/C=C/c1ccccc1Br)Nc1ccc2ncnc(Nc3cccc(Cl)c3)c2c1
2.58 µg/mL (≈ 5.99 µM)	1.05 µg/mL (≈ 2.44 µM)	6.63 µM		COc1cccc(/C=C/C(=O)Nc2ccc3ncnc(Nc4cccc(Cl)c4)c3c2)c1
9.23 µg/mL (≈ 22.7 µM)	4.26 µg/mL (≈ 10.5 µM)			O=C(/C=C/c1cccs1)Nc1ccc2ncnc(Nc3cccc(Cl)c3)c2c1
6.03 µg/mL (≈ 14.5 µM)	2.02 µg/mL (≈ 4.87 µM)			Cc1ccc(/C=C/C(=O)Nc2ccc3ncnc(Nc4cccc(Cl)c4)c3c2)cc1
1.49 µg/mL (≈ 3.3 µM)	0.671 µg/mL (≈ 1.49 µM)	2.81 µM		O=C(/C=C/c1cccc2ccccc12)Nc1ccc2ncnc(Nc3cccc(Cl)c3)c2c1
5.26 µg/mL (≈ 11.8 µM)	2.05 µg/mL (≈ 4.6 µM)	3.45 µM	2.13 µM	O=C(/C=C/c1ccc([N+](=O)[O-])cc1)Nc1ccc2ncnc(Nc3cccc(Cl)c3)c2c1
0.78 µg/mL (≈ 1.75 µM)	0.3 µg/mL (≈ 0.673 µM)		0.75 µM	O=C(/C=C/c1ccccc1[N+](=O)[O-])Nc1ccc2ncnc(Nc3cccc(Cl)c3)c2c1
		0.12 µM	0.33 µM	O=C(/C=C/c1cccc([N+](=O)[O-])c1)Nc1ccc2ncnc(Nc3cccc(Br)c3)c2c1
		0.19 µM	0.49 µM	O=C(/C=C/c1cccc([N+](=O)[O-])c1)Nc1ccc2ncnc(Nc3cccc(Cl)c3)c2c1
			47 µM	Nc1ccc2ncnc(Nc3cccc(Cl)c3)c2c1
			42 µM	Nc1ccc2ncnc(Nc3cccc(Br)c3)c2c1
	0.02 µg/mL (≈ 0.0508 µM)			C#Cc1cccc(Nc2ncnc3cc(OCCOC)c(OCCOC)cc23)c1 [ERLOTINIB]
